# Source: PubChem (several laboratories)
# FAK blocker: inhibitors of human focal adhesion kinase | biochemical FAK kinase activity assay | 97,000 compounds, 0.84% hits | inhibition, %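 (tested at 7 µM)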; in the data active means inhibition above about 19%;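 further: 0% = DMSO and 100% = reference compound high control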
# PostGolgi ctrl: growth of the yeast control strain, post-Golgi counter-screen; efflux-deficient yeast background strain, growth absorbance A615, 16 h; inhibition, % at 10 µM; 98,000 compounds, 5% hits
# Pyk2 oligo antag: blocks oligomerization of human Pyk2 in cells | z-score (the deposit names both 25 µM and 10 µM) | 99,000 compounds, 0.83% hits | AID 1347419 | Q293 cells, Pyk2 FERM NanoBiT luminescence; stronger effect = lower value | Q14289;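 active means Z-score of -3 or lower, scaled per plate to the spread of control and sample wells; inactive means z-score above -3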;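 further: negative z-score means lost luminescence so less FERM oligomerization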
# tolC growth inh: blocks growth of E. coli BW25113 tolC mutant; growth inhibition, % at 10 µM (by protocol); OD615; 65,000 compounds, 2.2% hits;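 active means growth inhibition at or above a cutoff equal to the mean over every tested compound plus 3 SD, cut at about 60% in these data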;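 further: growth measured after 20 h incubation at 37 °C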
#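 Test system – E. coli BW25113 ΔtolC::kan, tolC deletion mutant strain · Detection – OD at 615 nm · Buffer or medium – LB with kanamycin 50 µg/mL · Times – 20 h compound exposure of bacteria at 37 °C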
# PostGolgi yeast: growth inhibition of a yeast mutant, post-Golgi transport screen; 98,000 compounds, 0.9% hits; inhibition, % at 10 µM; AID 739; post-Golgi transport phenotypic cell assay;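 further: yeast cells grown in 1536-well plates; yeast grown about 18 h at 30C before absorbance read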
# Calb biofilm kill: kills Candida albicans biofilms; 85,000 compounds, 0.14% hits; C. albicans biofilm + clotrimazole, Alamar Blue; inhibition, % at 6 µM;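 active means inhibition above 20%; inactive means inhibition below 20%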;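 further: preformed 24 hr biofilms exposed to compound for 48 hr; 0% = biofilm without compound and 100% = blank killed by clotrimazole plus chlorhexidine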
# * = called active by the depositor; nt = no result given. Shown are actives, neighbours in structure and some others; about 6.9% of the full set was active somewhere. Unless noted, no stated cut-off is given here; in the data, active means inhibition above about 30%; inactive means the rest.
SMILES,FAK blocker,PostGolgi ctrl,Pyk2 oligo antag,tolC growth inh,PostGolgi yeast,Calb biofilm kill
Cc1ccc(S(=O)(=O)N2CCC(O)(c3cccnc3)CC2)cc1,2.1,23.2,0.54,nt,0.0,8.4
CCN(CC(=O)Nc1cccc(Br)c1)Cc1nc2ccccc2c(=O)[nH]1,-1.2,0.6,-0.37,nt,3.1,nt
O=C(NC1CCCCC1)C(c1cccs1)N(Cc1cccs1)C(=O)c1cccs1 (centres undefined),1.1,nt,-3.93*,nt,nt,8.4
COc1cc2c(C#N)c(N3CCN(c4ccccc4OC)CC3)nc(N)c2c(N)n1,nt,36.5*,1.1,18.9,17.4,nt
Cc1cc(N2CCN(C(=O)c3ccco3)CC2)n2nc(-c3cccc(Cl)c3)cc2n1,nt,51.6*,-0.49,8.6,7.3,6.2
O=C(Nc1cccc(S(=O)(=O)C(F)F)c1)c1ccc(Cl)c(S(=O)(=O)N2CCOCC2)c1,nt,20.6,-3.01*,27.9,-11.6,nt
CC1CCN(S(=O)(=O)c2ccc(NC(=O)Cn3nnc(-c4ccccc4)n3)cc2)CC1,9.4,9.9,0.98,17.4,-4.2,6.5
CCN(CC(=O)Nc1ccc2c(c1)OC(F)(F)O2)Cc1nc2ccccc2c(=O)[nH]1,0.9,9.0,-3.89*,nt,-7.5,0.9
COc1ccc(C2C=C(c3ccc(Br)s3)Nc3ncnn32)cc1OC (centres undefined),nt,34.9*,nt,2.5,2.2,nt
O=C(OCn1ncc(Cl)c(Cl)c1=O)c1ccc(F)cc1,-1.1,18.6,nt,nt,32.6*,nt
CCN(CC(=O)Nc1ccc2c(c1)OCO2)Cc1nc2ccccc2c(=O)[nH]1,nt,31.4*,0.69,3.9,-7.6,-0.3
O=S(=O)(N1CCCCC1)N1CCN(CC(O)COc2ccc3cc(Br)ccc3c2)CC1 (centres undefined),0.7,18.3,-0.11,nt,7.8,-2.2
O=C(CSCc1ccco1)c1ccc(Cl)s1,2.0,0.9,nt,9.3,1.7,10.3
N#CCSc1nnc(COc2cccc3ccccc23)n1-c1ccccc1,6.9,31.3*,-0.85,48.4,-8.1,-6.3
O=S(=O)(c1cccc(-c2nc3ccccc3s2)c1)N1CCOCC1,-1.2,30.4*,-1.62,nt,2.1,0.8
CC1(C)CC(=O)C=C(NCCN2CCN(C(=O)Nc3ccc(Cl)cc3)CC2)C1,4.1,-1.8,0.14,-2.0,-5.8,2.3
CC[C@@H](C)[C@H](NC(=O)OC(C)(C)C)c1nnc(S(=O)(=O)Cc2cc(C)ccc2C)o1,-0.6,41.4*,-0.6,1.9,4.7,-2.0
Cc1noc(C)c1S(=O)(=O)N(C)CC(=O)NCc1ccccc1,-4.3,-0.6,1.16,-3.1,4.4,6.3
CCOC(=O)CCSc1nc2c(c(C(F)(F)F)c1C#N)CCC2,2.6,11.1,-0.05,66.0*,-5.3,4.3
COc1ccc(-c2nn(-c3ccccc3)cc2/C=N/NC(=O)c2ccc3c(c2)OCO3)cc1,-4.0,4.9,nt,nt,-2.2,nt
CCC(=O)N1CC(C)C(=O)Nc2ccccc21 (centres undefined),0.3,12.7,-0.48,-18.9,-1.9,9.6
COc1ccc2c(c1)C1CC(C)(NC(=O)C1C(=O)c1ccccc1)O2 (centres undefined),-7.1,-7.1,-0.4,-2.6,8.3,1.3
Cc1ncsc1CCOC(=O)c1cccnc1,0.7,7.3,0.51,-4.2,-2.1,2.3
O=C1CC(C(=O)Nc2ccccc2)N=C(N2CCCCC2)N1 (centres undefined),-0.4,30.8*,0.35,-9.1,5.5,5.4
Cc1ccc2cc(CCNC(=O)c3ccc4c(c3)OCO4)c(=O)[nH]c2c1C,-5.9,1.8,nt,nt,2.2,7.7
SMILES,FAK blocker,PostGolgi ctrl,Pyk2 oligo antag,tolC growth inh,PostGolgi yeast,Calb biofilm kill
CCN(CC(=O)Nc1ccc2c(c1)CCC2)Cc1nc2ccccc2c(=O)[nH]1,0.7,22.5,-0.48,16.9,-0.8,13.0
CCCc1cc(C(N)=O)c(NC(=O)c2cc(C)on2)s1,7.0,49.1*,-2.37,20.1,8.8,1.1
O=C(N/N=C\c1cn(-c2ccccc2)nc1-c1ccccc1)c1ccc2c(c1)OCO2,-3.6,33.5*,-1.85,nt,-5.5,nt
Cc1onc(-c2ccccc2Cl)c1C(=O)Nc1sc2c(c1C#N)CCC2,-5.8,30.1*,0.02,82.9*,-10.3,6.1
COc1ccc(-c2csc(NCc3ccco3)n2)cc1C,nt,3.9,0.14,64.7*,1.2,-2.9
COC(=O)c1ccc(NC(=O)Cn2nc(SC)n(N)c2=S)cc1,nt,1.8,0.35,-3.4,-1.6,26.7*
Cc1onc(-c2ccccc2Cl)c1C(=O)Nc1cccc2cccnc12,2.7,33.4*,-1.38,30.0,-0.3,2.8
O=C(OCn1ncc(Br)c(Br)c1=O)c1c(F)cccc1F,0.2,26.1,nt,nt,57.4*,2.2
COc1ccccc1OCC(=O)c1[nH]c(C)c(C(C)=O)c1C,10.6,2.1,0.93,0.3,2.4,3.7
